Structures are written as SMILES. In brackets after ≈: the same amount, converted by molar mass.

For data set [1], the species on record is Mus musculus. Description: Toxicity in mouse assessed as irritant dose causing ear redness after 24 hours by inflammation assay. In kind it is organism-based. As to conditions: in vivo. An outline of the steps: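 Compound applied to the mouse ear as an acetone (Me2CO) solution. Ear redness was scored 4 and 24 h after application. […] TPA served as the reference irritant.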

For the next data set, the system named is B16. Description: Cytotoxicity against mouse B16 cells by MTT assay. In kind it is functional, cell-based.
For data set [2], the species on record is Mus musculus. Description: Toxicity in mouse assessed as irritant dose causing ear redness after 4 hours by inflammation assay. In kind it is organism-based. As to conditions: in vivo. An outline of the steps:
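Test solution in Me2CO applied to the mouse ear; ear redness scored 4 and 24 h after application. […] TPA (12-O-tetradecanoylphorbol 13-acetate) run as reference irritant.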

On to `C=C1[C@H](OC(C)=O)[C@H]2[C@@H](OC(C)=O)[C@@H](C)C[C@]2(OC(C)=O)C(=O)[C@@H](C)/C=C/C(C)(C)C(=O)[C@H](OC(C)=O)[C@H]1OC(C)=O`, for which the ID50 in the data set listed under Mus musculus [1] is more than 100 µg.
Turning to `C=C1[C@H](OC(C)=O)[C@H]2[C@@H](OC(C)=O)[C@@H](C)C[C@]2(OC(C)=O)C(=O)[C@@H](C)/C=C/C(C)(C)C(=O)[C@H](OC(C)=O)[C@H]1OC(=O)c1ccccc1`, the ID50 in the data set filed under Mus musculus [1] was more than 100 µg.
By IC50 is commonly meant the point on the concentration scale where inhibition reaches its midpoint. For the compound `C=C1[C@H](OC(C)=O)[C@@H](OC(C)=O)[C@@H](OC(C)=O)C(C)(C)/C=C/[C@H](C)C(=O)[C@@]2(OC(C)=O)C[C@@](C)(OC(=O)c3ccccc3)[C@H](OC(C)=O)[C@@H]2[C@H]1OC(C)=O`, the ID50 in the data set listed under Mus musculus [1] is more than 100 µg. For the same compound, the 50% inhibitory concentration (IC50) in the data set on B16 is more than 5 µg/mL.
Consider `C=C1[C@H](OC(=O)c2ccccc2)[C@@H](OC(C)=O)[C@@H](OC(C)=O)C(C)(C)/C=C/[C@H](C)C(=O)[C@@]2(OC(C)=O)C[C@@](C)(OC(C)=O)[C@H](OC(C)=O)[C@@H]2[C@H]1OC(C)=O`, for which the ID50 in the data set listed under Mus musculus [1] was more than 100 µg. Also, the IC50 with B16 is more than 5 µg/mL.
`C=C1[C@H](OC(C)=O)[C@H]2[C@@H](OC(C)=O)[C@](C)(OC(=O)c3ccccc3)C[C@]2(OC(C)=O)C(=O)[C@@H](C)/C=C/C(C)(C)C(=O)[C@H](OC(C)=O)[C@H]1OC(C)=O`: in the data set listed under Mus musculus [1], the ID50 was more than 100 µg.
Regarding `C=C1[C@H](OC(=O)c2ccccc2)[C@@H](OC(C)=O)[C@@H](OC(C)=O)C(C)(C)/C=C/[C@H](C)C(=O)[C@@]2(OC(C)=O)C[C@H](C)[C@H](OC(C)=O)[C@@H]2[C@H]1OC(C)=O`, in the data set listed under Mus musculus [1], the ID50 is more than 100 µg.
Turning to `CCCCCCCCCCCCCC(=O)O[C@@H]1[C@@H](C)[C@@]2(O)[C@@H](C=C(CO)C[C@]3(O)C(=O)C(C)=C[C@@H]23)[C@@H]2C(C)(C)[C@]12OC(C)=O` [PHORBOL MYRISTATE ACETATE], the ID50 stood at 0.012 µg in the data set filed under Mus musculus [2] and 0.0085 µg in the data set listed under Mus musculus [1].
Turning to `CC[C@]1(O)C[C@@H]2CN(CCc3c([nH]c4ccccc34)[C@@](C(=O)OC)(c3cc4c(cc3OC)N(C)[C@H]3[C@@](O)(C(=O)OC)[C@H](OC(C)=O)[C@]5(CC)C=CCN6CC[C@]43[C@@H]65)C2)C1` [VINBLASTINE], the IC50 in the data set on B16 worked out at 3.6 µg/mL (≈ 4.44 µM).
